Shown are actives, neighbours in structure and some others; about 5.5% of the full set was active somewhere.
BB579 growth dn: growth inhibitors of yeast BB579 in restrictive medium, primary screen, yeast lifespan-shortening project, S. cerevisiae. OD615, 48 h. inhibition, % at 10 µM. 0.51% of 140,000 active. AID 804, 2007;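 active means inhibition above a set limit, 3 SD over the mean compound inhibition, cut at about 44% in these data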
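Assay system: S. cerevisiae DeaD strain BB579 yeast. Medium: CSMM-D restrictive synthetic medium containing dextrose (glucose). Times: 4 h cell preincubation, 48 h compound exposure, 30 °C humidified. Signal: OD615 turbidity measurement. Benchmarks: positive control amphotericin B 10 µg/mL.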
Yeast life ext: compounds extending yeast replicative lifespan, primary screen, S. cerevisiae, OD615. S. cerevisiae growth with nicotinamide; deaD strain in restrictive glucose medium. inhibition of the nicotinamide effect, % at 10 µM. 0.68% of 130,000 active. AID 775, 2007;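 active means inhibition above a set limit, placed 3 SD over the median of all compounds, cut at about 26% in these data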
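System: DeaD-strain S. cerevisiae / Buffer or medium: CSMM-D, restrictive glucose (dextrose) synthetic minimal medium / Probe or stimulus: nicotinamide, 1.5 mM, co-present with compound / Compound: one concentration, 10 µM, DMSO 0.25% / Incubation: 48 h compound exposure at 30 °C, humidified / Technique: optical density (absorbance) at 615 nm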
RAM inhibit: inhibitors of the yeast RAM network, primary screen, dse1pr::URA3 reporter, 5-FOA selection | S. cerevisiae dse1pr::URA3 reporter, 5-FOA growth OD615, 2 d; analog-sensitive cbk1-as2 kinase mutant strain | inhibition, % at 50 µM | 1.8% of 190,000 active;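 active means inhibition above a set limit, 3 SD over mean compound inhibition, cut at about 8.4% in these data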;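 further: inhibition rescues growth on 5-FOA so higher OD means more RAM inhibition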
WT yeast gro inh: growth inhibition of WT strain, primary screen, mitochondrial fusion inhibitor project, WT and mutant strains, chemical genetic; inhibition, % at 10 µM; 2.1% of 190,000 active; AID 1362, 2008; mitochondrial fusion phenotypic screen; in the data active means inhibition above about 58%; tested in S. cerevisiae
Cl transport mod: KCC2 cotransporter modulators, thallium flux, primary screen, cell-based, HEK293 KCC2, FluoZin-2 fluorescence, MLSMR; 2.2% of 190,000 active; KCC2 cells, thallium flux FluoZin-2 fluorescence; Solute carrier family 12 member 5 (Homo sapiens), Q9H2X9; B-score of Tl+ flux slope (higher = more flux/activation; lower = inhibition) at 10 µM;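 active means thallium flux slope and its plate-corrected score both differing from the plate sample mean at a set confidence after two filtering rounds, in either direction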;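 further: slope of fluorescence scaled to starting intensity during 10 to 20 s after thallium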
Target sequence (Q9H2X9 whole entry, looked up): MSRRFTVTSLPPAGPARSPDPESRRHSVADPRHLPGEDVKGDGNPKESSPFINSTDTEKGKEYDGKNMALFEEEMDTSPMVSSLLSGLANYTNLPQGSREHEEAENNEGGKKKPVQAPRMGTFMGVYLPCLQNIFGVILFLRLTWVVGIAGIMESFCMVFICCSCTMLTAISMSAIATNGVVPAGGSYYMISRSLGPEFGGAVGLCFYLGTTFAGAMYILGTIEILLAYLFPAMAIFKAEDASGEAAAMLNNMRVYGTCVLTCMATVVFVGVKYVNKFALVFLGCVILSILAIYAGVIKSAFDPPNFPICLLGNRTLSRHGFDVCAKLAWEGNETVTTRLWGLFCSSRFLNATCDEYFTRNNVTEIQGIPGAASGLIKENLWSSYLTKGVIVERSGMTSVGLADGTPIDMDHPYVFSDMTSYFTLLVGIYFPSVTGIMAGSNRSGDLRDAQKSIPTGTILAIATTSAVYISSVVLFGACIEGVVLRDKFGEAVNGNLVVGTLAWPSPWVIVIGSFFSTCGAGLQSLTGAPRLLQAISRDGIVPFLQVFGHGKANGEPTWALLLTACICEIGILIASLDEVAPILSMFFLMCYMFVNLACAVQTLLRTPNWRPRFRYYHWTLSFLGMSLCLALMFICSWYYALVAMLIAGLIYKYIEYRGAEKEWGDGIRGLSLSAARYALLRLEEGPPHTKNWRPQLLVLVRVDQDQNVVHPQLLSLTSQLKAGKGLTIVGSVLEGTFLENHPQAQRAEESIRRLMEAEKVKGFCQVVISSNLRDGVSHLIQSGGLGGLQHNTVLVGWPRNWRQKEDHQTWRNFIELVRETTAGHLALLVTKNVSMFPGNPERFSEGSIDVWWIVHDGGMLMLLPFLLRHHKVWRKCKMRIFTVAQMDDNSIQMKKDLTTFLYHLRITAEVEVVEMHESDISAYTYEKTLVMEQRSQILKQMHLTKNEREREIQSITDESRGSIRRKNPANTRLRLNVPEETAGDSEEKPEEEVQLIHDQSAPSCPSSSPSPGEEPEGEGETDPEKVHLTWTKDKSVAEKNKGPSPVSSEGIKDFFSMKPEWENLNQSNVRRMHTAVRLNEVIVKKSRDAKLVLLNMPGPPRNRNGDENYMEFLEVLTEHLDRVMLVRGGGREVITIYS
KCC2 sec1: KCC2 modulators in sodium-free buffer, confirmation, cell-based, HEK293 KCC2, thallium flux, secondary assay | 15% of 3,700 active | shares compounds with Cl transport mod | FluoZin2 fluorescence; active compounds read high | normalised thallium flux (F/F0 slope) at 10 µM;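 active means thallium flux slope above the same plate's solvent-only control mean plus 3 SD; inconclusive means the two replicate wells disagree; inactive means no significant difference from solvent-only control wells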
KCC2 bumet counter: thallium flux persisting under bumetanide in KCC2 cells, confirmation, counter-screen for KCC2 modulator project, cell-based, HEK293 KCC2, FluoZin2, secondary assay 3 | normalized thallium flux at 10 µM | AID 1714, 2009 | shares compounds with Cl transport mod | HEK293-KCC2 + bumetanide/ouabain; active compounds read high | 49% of 3,700 active;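 active means thallium entry rate above the same plate's blocked-transporter control wells by more than 3 SD; inconclusive means the two repeat wells disagree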;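 further: raw slope of fluorescence over initial fluorescence between 10 and 20 s after thallium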
KCC2 sec2: KCC2 modulators without ouabain present, confirmation, cell-based, HEK293 KCC2, thallium flux, FluoZin2, secondary assay 2; shares compounds with Cl transport mod; thallium flux FluoZin2 fluorescence; actives lie on both sides; F/F0 rise rate, 10–20 s post-thallium; normalized thallium flux at 10 µM; 23% of 3,700 active;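 active means thallium flux slope more than 3 SD above or below the plate's solvent-only control mean, mostly below; inconclusive means the two repeat wells disagreed; inactive means no significant shift from solvent-only controls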
HEK293 Tl flux: thallium flux modulation in parental HEK cells, confirmation, counter-screen for KCC2 modulator project, cell-based, counterscreen 1. shares compounds with Cl transport mod. thallium flux rate (normalised fluorescence) at 10 µM. HEK293 parental cells, thallium flux FluoZin2, ouabain; baseline-ratio fluorescence slope, 10–20 s after thallium. 46% of 3,700 active;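 active means thallium flux rate significantly above the same plate's solvent-only control wells, beyond their mean plus 3 SD; inconclusive means the two replicate wells gave conflicting results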
KCC2 ouabain: KCC2 inhibitors and activators, ouabain retest, confirmation, HEK-KCC2 cells | shares compounds with Cl transport mod | HEK293-KCC2, thallium flux FluoZin2 fluorescence; bidirectional: low = inhibitor, high = activator | raw Tl+ flux slope (below DMSO = inhibition, above = activation) at 10 µM | 48% of 3,700 active;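 active means thallium flux slope beyond 3 SD from same-plate DMSO control mean in most replicates, usually higher, sometimes lower; inconclusive means repeat tests gave conflicting results; inactive means no significant difference from controls in most replicates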;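 further: slope of initial-normalized fluorescence between seconds 10 and 20 after thallium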
HEK293 Tl flux2: native HEK Tl+ uptake effects, second counter-screen – HEK cells, counterscreen 2, counter-screen for KCC2 modulator project, confirmation; shares compounds with Cl transport mod; HEK293 parental, thallium flux FluoZin-2 fluorescence slope; thallium flux slope at 10 µM; 33% of 3,700 active; AID 1718, 2009;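 active means thallium flux slope above the same plate's solvent-control mean plus 3 SD in both duplicate wells; inconclusive means duplicate wells that disagreed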;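 further: run without ouabain in cells lacking the KCC2 cotransporter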
Numbers stand for hits; i = inactive; ? = inconclusive; nt = no result shown.

SMILES | BB579 growth dn | Yeast life ext | RAM inhibit | WT yeast gro inh | Cl transport mod | KCC2 sec1 | KCC2 bumet counter | KCC2 sec2 | HEK293 Tl flux | KCC2 ouabain | HEK293 Tl flux2
O=C(NC1CCN(Cc2ccccc2)C1)c1cc(COc2ccc(F)cc2F)on1 (stereo not drawn) | nt | nt | i | i | nt | i | i | ? | i | i | i
COC(=O)c1sccc1NC(=S)NCc1ccc(Cl)cc1 | nt | nt | nt | nt | 160 | 0.07 | 0.164 | 0.0576 | ? | 0.122 | 0.0576
Fc1ccc(NC(=S)Nc2ccc(Cl)cc2Cl)cc1 | nt | nt | i | i | 4.5 | i | 0.042 | i | 0.016 | ? | 0.013
O=C(Nc1ccc2oc(-c3ccccc3)nc2c1)c1ccncc1 | i | i | i | i | -4.5 | i | i | 0.0224 | i | ? | i
COc1ccc(CCNC(=O)C2CCCN(S(=O)(=O)c3cccc4nonc34)C2)cc1OC (stereo not drawn) | i | i | i | i | nt | i | i | i | i | i | i
O=C(CSc1nnc(Cc2ccccc2)o1)c1ccc(F)cc1 | nt | nt | nt | nt | -4.32 | i | ? | 0.022 | i | ? | i
O=C(COc1ccc2ccccc2c1)N/N=C/c1ccccn1 | nt | nt | i | i | -3.8 | i | i | 0.025 | i | ? | i
COC(=O)c1cccnc1NC(=S)NC1CCCCC1 | nt | nt | i | i | 121 | 0.0117 | 0.128 | 0.0977 | 0.105 | 0.0976 | 0.103
O=C1/C(=C\c2ccco2)NC(=S)N1c1ccccc1 | nt | nt | i | i | 15 | 0.0146 | 0.0332 | i | 0.0182 | ? | 0.0125
Cc1cc(=O)[nH]c(SCC(=O)Nc2ccc(Br)cc2)c1C#N | i | i | i | i | -2.9 | i | i | 0.0229 | 0.006 | 0.0151 | ?
COc1ccc(NC(=O)C2CCCN(S(=O)(=O)c3cccc4nonc34)C2)cc1OC (stereo not drawn) | nt | nt | i | i | i | nt | nt | nt | nt | nt | nt
O=C(O)c1ccccc1-c1ccccc1C(=O)Nc1cccc(-c2nc3ccccc3o2)c1 | nt | nt | i | i | -5.8 | i | 0.00574 | 0.0256 | ? | 0.013 | ?
CCC(CO)N=C1CC(C)(C)CC(=O)/C1=C(/O)CCCN1C(=O)c2ccccc2C1=O (stereo not drawn) | nt | nt | i | i | i | nt | nt | nt | nt | nt | nt
Cn1c(C(=O)N2CCc3ccccc3C2)cc2c(=O)n3ccccc3nc21 | i | i | i | i | nt | i | 0.00626 | i | i | 0.0153 | i
CSC(=S)N/N=C/c1ccc(Br)cc1 | nt | nt | i | 67.6 | 67.7 | 0.0264 | 0.0877 | 0.0479 | 0.0374 | 0.0464 | 0.0384
O=C(CN(c1ccc(Cl)c(C(F)(F)F)c1)S(=O)(=O)c1ccccc1)N/N=C/c1cccc2c1OCCO2 | i | i | i | i | i | nt | nt | nt | nt | nt | nt
CC(C)N(Cc1nc(-c2ccccc2)no1)C(=O)CN(C)S(=O)(=O)c1ccc(Br)cc1 | i | i | i | i | i | i | i | i | i | i | i
O=C(CCn1c(=O)[nH]c2ccsc2c1=O)N(CCc1ccccc1)Cc1ccccc1 | i | i | i | i | nt | i | i | i | i | ? | i
CC1(C)NC(=O)N(CCOCCOc2ccccc2-c2ccccc2)C1=O | nt | nt | i | i | i | nt | nt | nt | nt | nt | nt
O=C(COC(=O)c1cc([N+](=O)[O-])ccc1NCCO)c1ccccc1 | i | i | i | i | -3.2 | i | ? | 0.023 | i | ? | i
Oc1c(C(c2cccs2)N2CCN(c3ccccc3)CC2)ccc2cccnc12 (stereo not drawn) | i | i | i | i | i | nt | nt | nt | nt | nt | nt
CC(C)CC(=O)NC1(C(F)(F)F)C(=O)N(CC(C)C)C2=C1C(=O)CC(C)(C)C2 (stereo not drawn) | i | i | i | i | i | nt | nt | nt | nt | nt | nt
c1ccc(-c2cn(-c3ccccc3)c3ncnc(N4CCCCC4)c23)cc1 | nt | nt | i | i | i | nt | nt | nt | nt | nt | nt
CCc1ccc(/C=N\NC(=O)c2ccc(Br)o2)s1 | i | i | i | i | 6 | i | 0.022 | i | 0.021 | i | 0.012
O=C(CSc1nnc(-c2ccc3c(c2)OCO3)o1)Nc1ncc(C(F)(F)F)cc1Cl | nt | nt | i | i | 27 | 0.016 | 0.042 | i | ? | 0.045 | ?
SMILES | BB579 growth dn | Yeast life ext | RAM inhibit | WT yeast gro inh | Cl transport mod | KCC2 sec1 | KCC2 bumet counter | KCC2 sec2 | HEK293 Tl flux | KCC2 ouabain | HEK293 Tl flux2
C=CCNC(=S)Nc1sc2c(c1C#N)CCCC2 | nt | nt | i | i | 13 | i | 0.021 | i | 0.018 | 0.027 | 0.012
Cc1ccc(C(=O)NN2C(=O)C3C4c5ccccc5C(c5ccccc54)C3C2=O)cc1 (stereo not drawn) | i | i | i | i | i | nt | nt | nt | nt | nt | nt
Cc1cc(Cl)ccc1NC(=S)NCCCO | i | i | i | i | i | nt | nt | nt | nt | nt | nt
CC1CCCCN1S(=O)(=O)c1ccc(C(=O)Nc2nnc(-c3ccccc3Cl)o2)cc1 (stereo not drawn) | i | i | i | i | 17.1 | 0.0141 | 0.053 | i | ? | 0.0417 | ?
O=C(/C=C/c1ccccc1)Nc1nnc(-c2ccco2)o1 | nt | nt | i | i | 2.8 | i | 0.0083 | i | ? | i | i
Cc1ccc(Nc2cc(C)c3c(O)cccc3n2)cc1C | nt | nt | nt | nt | i | nt | nt | nt | nt | nt | nt
COC(=O)C1=C(C)N(C)C(=O)NC1c1cc2c(cc1[N+](=O)[O-])OCO2 (stereo not drawn) | nt | nt | i | i | i | nt | nt | nt | nt | nt | nt
S=C(Nc1ccc(Cl)cc1)NC1CCCCC1 | nt | nt | nt | nt | i | nt | nt | nt | nt | nt | nt
Cc1nc2ccccc2c2c1C(=O)N(C1CCCCCCC1)C2=O | i | i | i | i | -4.8 | i | ? | i | i | i | i
O=C(CSc1nnc(Cc2ccccc2)o1)N1CCCc2ccccc21 | i | i | i | i | -6.05 | i | i | 0.021 | i | 0.0115 | ?
CC(=O)Nc1sc2c(c1C#N)CCCCC2 | i | i | i | i | 6.1 | i | i | i | i | i | ?
O=C(O)c1cccc(Nc2nc(Nc3ccccc3)nc(N3CCCC3)n2)c1 | nt | nt | i | i | -3 | i | i | i | ? | 0.029 | ?

Source: PubChem BioAssay
